From PubChem
KCNK3 inh = human KCNK3 channel inhibition, primary screen | hit rate 0.84% among 340,000 | B-score at 10 µM | CHO-KCNK3 thallium flux, FluxOR fluorescence; active compounds read low | O14649;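 active = B-score under library mean minus 4 SD, starting fluorescence ratio at most library mean plus 5 SD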;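 note: more negative B-score means stronger inhibition of thallium flux through KCNK3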
Kir21 block = blocks the mouse Kir2.1 inward-rectifier potassium channel; HEK293-Kir2.1, FluxOR thallium flux fluorescence; active compounds read low; hit rate 0.85% among 310,000; B-score at 10 µM;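 active = fluorescence ratio B-score at or below minus 3 SD of library scores, with starting-brightness B-score within 2 SD, cut at about -4.2 in these data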;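 note: channel flux triggered by added potassium and thallium sulfate stimulus; B-score of peak minus minimum fluorescence over baseline after thallium stimulus; more negative B-score means stronger Kir2.1 block with less thallium influx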
KCNK9 block = human KCNK9 channel inhibition; Q9NPC2; HEK293 KCNK9, FluxOR thallium flux fluorescence; active compounds read low; B-score at 10 µM; hit rate 1.2% among 310,000;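 active = ratio B-score over 3 SD below the library mean, with starting fluorescence within 5 SD of its mean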;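 note: negative B-score means less thallium flux so channel inhibition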
hERG rescue = shields human hERG channel from block by proarrhythmic agents; Q12809; CHO-hERG, FluxOR thallium flux, dofetilide IC70 present; activation (rescue from dofetilide block), less the hit threshold, % at 10 µM; hit rate 0.51% among 310,000;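 active = activation above the mean of controls blocked by dofetilide plus 5 SD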;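 note: thallium influx through hERG after potassium depolarization seen as dye fluorescence rise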
Target sequence (Q12809 whole entry, looked up): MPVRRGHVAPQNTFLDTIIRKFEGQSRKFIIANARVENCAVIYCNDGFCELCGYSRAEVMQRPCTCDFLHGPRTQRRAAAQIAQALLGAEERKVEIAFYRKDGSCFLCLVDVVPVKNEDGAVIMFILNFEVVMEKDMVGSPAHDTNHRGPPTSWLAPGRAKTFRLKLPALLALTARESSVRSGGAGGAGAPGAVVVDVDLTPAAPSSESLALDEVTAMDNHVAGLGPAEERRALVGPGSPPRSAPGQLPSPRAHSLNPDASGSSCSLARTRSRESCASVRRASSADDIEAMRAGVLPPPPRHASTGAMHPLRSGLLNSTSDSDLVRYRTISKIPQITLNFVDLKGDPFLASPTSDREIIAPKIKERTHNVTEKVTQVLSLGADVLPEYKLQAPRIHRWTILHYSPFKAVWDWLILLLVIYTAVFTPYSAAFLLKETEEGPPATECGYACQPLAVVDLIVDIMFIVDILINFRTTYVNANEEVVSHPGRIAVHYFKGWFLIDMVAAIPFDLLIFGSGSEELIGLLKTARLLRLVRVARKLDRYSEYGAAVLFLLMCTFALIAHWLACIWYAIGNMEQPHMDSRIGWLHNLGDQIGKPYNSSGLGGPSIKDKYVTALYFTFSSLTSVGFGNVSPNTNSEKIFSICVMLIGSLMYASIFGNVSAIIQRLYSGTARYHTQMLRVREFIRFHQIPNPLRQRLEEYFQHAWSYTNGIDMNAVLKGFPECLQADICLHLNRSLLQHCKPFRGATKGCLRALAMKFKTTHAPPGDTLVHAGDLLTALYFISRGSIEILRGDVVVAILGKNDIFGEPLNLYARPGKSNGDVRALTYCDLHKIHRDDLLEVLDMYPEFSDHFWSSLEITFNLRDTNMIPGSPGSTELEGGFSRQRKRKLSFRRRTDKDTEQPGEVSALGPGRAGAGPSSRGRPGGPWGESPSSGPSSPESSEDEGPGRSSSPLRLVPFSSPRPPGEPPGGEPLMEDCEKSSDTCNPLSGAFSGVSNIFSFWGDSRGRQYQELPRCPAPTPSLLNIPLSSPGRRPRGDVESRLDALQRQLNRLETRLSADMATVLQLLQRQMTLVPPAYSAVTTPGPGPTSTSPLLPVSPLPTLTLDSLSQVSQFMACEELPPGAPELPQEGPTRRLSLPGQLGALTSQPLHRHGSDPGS
KCNQ1 block = human KCNQ1 channel inhibition. hit rate 1.3% among 310,000. CHO-K1 KCNQ1, FluxOR thallium flux fluorescence; active compounds read high. P51787. B-score at 10 µM;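 active = compounds whose thallium flux B-score, printed positive for inhibition, exceeds three library SD while starting fluorescence stays within three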;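 note: channel opened by potassium depolarization with thallium stimulus after 20 min compound exposure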
KCNQ1 act = human KCNQ1 channel potentiation or activation. CHO-K1 KCNQ1, thallium flux FluxOR fluorescence; active compounds read high. B-score at 10 µM. hit rate 0.35% among 310,000. AID 2648;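 active = fluorescence ratio B-score, a plate-corrected score, at least three library SD, with initial intensity B-score within 5 SD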
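Assay system: CHO-K1 cells stably expressing KCNQ1; Medium: assay buffer with matched DMSO; Also added: K+/Tl+ depolarizing stimulus; Dosing: single dose; Timing: dye 90 min, compound 20 min, room temperature; Measured by: kinetic FluxOR thallium fluorescence, 10-s 1-Hz baseline, 110-s post-stimulus read; Read-out: peak-minus-minimum fluorescence over initial fluorescence, negative-control normalized, B-scored.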
KCNK9 block conf = confirmation of human KCNK9 potassium channel inhibitors | hit rate 43% among 4,900 | shares compounds with KCNK9 block | HEK293 KCNK9 cells, FluxOR thallium flux fluorescence | inhibition, % at 10 µM;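 active = thallium signal inhibited by more than 5 SD of the compound-free buffer control wells, on both duplicate plates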;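 note: 0% = assay buffer control wells without compound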
Kir2-1 spec = mouse Kir2.1 off-target activity of KCNK9 modulators; inhibition, % at 10 µM; hit rate 4% among 4,900; AID 492993; Kir2.1 cells, FluxOR thallium flux fluorescence; shares compounds with KCNK9 block;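 active = thallium signal drop more than 5 SD beyond the mean of the no-compound control wells, seen in both duplicate plates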;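 note: signal is fluorescence rise after thallium addition divided by baseline fluorescence; plate controls were assay buffer only for no effect and full block by chlorpromazine control for full effect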
KCNK9 uninduced = second counter-screen for KCNK9 modulators: effect in non-induced cells; shares compounds with KCNK9 block; non-induced KCNK9-HEK293, FluxOR thallium flux; inhibition, % at 10 µM; AID 492997; hit rate 40% among 4,900;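 active = thallium signal drop beyond 5 SD of the untreated control mean, on both duplicate plates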;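 note: plate controls were buffer only IC0 wells for no effect and SID17386958 at its maximal inhibitory level for full effect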
KCNK3 confirm = human KCNK3 channel inhibition, confirmation assay; hit rate 99% among 2,400; AID 651638; CHO-KCNK3 thallium flux, FluxOR fluorescence; 0% buffer, 100% carvedilol maximal block; ratio percent of control, % at 10 µM; shares compounds with KCNK3 inh;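 active = ratio percent of control, averaged over triplicates, above buffer control mean plus 5 SD, cut at about 64% in these data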;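 note: ratio is the fluorescence rise from min to max over baseline after thallium stimulus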
KCNK3 uninduced = KCNK3 inhibitor counter-screen hit in non-induced cells; shares compounds with KCNK3 inh; non-induced KCNK3 parental cells, FluxOR thallium flux; active compounds read low; thallium flux ratio (lower = more inhibition) at 10 µM; hit rate 40% among 2,400;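 active = thallium flux ratio, averaged over three wells, more than 5 SD below the buffer control mean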;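 note: host cells are CHO cells without KCNK3 induction; ratio is peak minus trough fluorescence over baseline then normalized to buffer controls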
* marks the source's active call; other numbers are inactive results; i = inactive; nt = not tested or not shown. Hits are enriched below; roughly 3.7% of the tested compounds scored in any of these assays.

SMILES	KCNK3 inh	Kir21 block	KCNK9 block	hERG rescue	KCNQ1 block	KCNQ1 act	KCNK9 block conf	Kir2-1 spec	KCNK9 uninduced	others
C#CCN(C(=O)c1cc(COc2ccc(C)c(C)c2)on1)C1CCCCC1	i	0.81	i	-13	6*	i	i	i	i
Cc1cc(C)c(C(=O)C(C)OC(=O)c2ccc(Cl)nc2)cc1C (stereo not drawn)	i	0.44	i	-9	i	i	i	i	i
N=c1c2c(ncn1CCCO)Oc1c(ccc3ccccc13)C2c1ccccc1 (stereo not drawn)	i	-3.7	i	-18	i	i	nt	nt	nt
Cc1ccc(C)c(OCC(=O)Nc2ccc(C(=O)O)cc2NC(=O)COc2cc(C)ccc2C)c1	i	-0.37	i	-19	i	i	i	i	i
COc1ccc(C(=O)CCC(=O)N2CCN(c3cc(C)ccc3C)CC2)cc1	i	-1.5	i	-3	i	i	i	i	i
Cc1ccc(Sc2nnc(Cc3ccccc3)c3ccccc23)cc1	i	-1.2	-13*	-8	i	i	70%*	i	42%*
CCSc1nc2ccccc2n1CCOc1ccccc1	-11*	-1.2	-12*	-3	i	i	28%*	i	30%*	KCNK3 confirm=120*;KCNK3 uninduced=i
O=C(CS(=O)CC(=O)N(CC(=O)NC1CCCC1)c1ccccc1F)Nc1ccc(F)cc1 (stereo not drawn)	i	0.37	i	-5	i	i	nt	nt	nt
COc1ccc(-c2nc(-c3ccc(O)cc3O)cs2)cc1OC	-12*	-1.2	-13*	-31	i	i	50%*	i	i	KCNK3 confirm=124*;KCNK3 uninduced=i
COC(=O)C1=C(C)N=C2SC(C)C(=O)N2C1/C=C/c1ccccc1OC (stereo not drawn)	i	0.33	i	-7	i	i	nt	nt	nt
O=C(CCN=C1NS(=O)(=O)c2ccccc21)Nc1ccc(Cl)cc1F	i	nt	nt	nt	nt	nt	nt	nt	nt
Cc1ccc(Cl)cc1N1CCN(C2CCCCC2NS(=O)(=O)c2ccccc2)CC1 (stereo not drawn)	-9.3*	0.27	-17*	-10	i	i	54%*	i	43%*	KCNK3 confirm=112*;KCNK3 uninduced=0.14*
CC1(C)CC(=O)C2=C(C1)N1C(=C(C#N)C2c2ccccc2Cl)N=C(N)c2ccccc21 (stereo not drawn)	-13*	-0.11	-15*	-10	i	i	42%*	i	44%*	KCNK3 confirm=90*;KCNK3 uninduced=i
Cc1ccc(O)c(C(=O)c2cnc3c(c2)COc2ccc(C)cc2-3)c1	i	0.86	-13*	-1	i	i	72%*	i	40%*	KCNK3 confirm=113*;KCNK3 uninduced=i
CC(=O)OCc1c(C(F)(F)F)nn(C)c1Sc1ccccc1	i	-0.12	i	-12	i	i	nt	nt	nt
CC(=O)Nc1cccc2ccc(O)cc12	i	nt	nt	nt	nt	nt	nt	nt	nt
O=C(CC(c1ccccc1)C1CCCCC1=O)c1ccccc1 (stereo not drawn)	i	nt	nt	nt	nt	nt	nt	nt	nt
Cc1ccc(NC(=S)N(CCN2CCOCC2)Cc2cc3cc4c(cc3[nH]c2=O)OCCO4)cc1	-8.9*	0.34	i	-12	i	i	nt	nt	nt	KCNK3 confirm=98*;KCNK3 uninduced=i
O=C(CCCN1C(=O)/C(=C\c2ccccc2)SC1=S)N1CCOCC1	i	nt	nt	nt	nt	nt	nt	nt	nt
